Columns and labels:
[1] = target: T1, Chemoattractant receptor-homologous molecule expressed on Th2 cells (Cavia porcellus, UniProt Q56D28); assay: Displacement of [3H]PGD2 from guinea pig CRTH2 receptor expressed in HEK293 cells after 2 hrs by scintillation counting; format: cell-based
T1 sequence (Q56D28 whole entry): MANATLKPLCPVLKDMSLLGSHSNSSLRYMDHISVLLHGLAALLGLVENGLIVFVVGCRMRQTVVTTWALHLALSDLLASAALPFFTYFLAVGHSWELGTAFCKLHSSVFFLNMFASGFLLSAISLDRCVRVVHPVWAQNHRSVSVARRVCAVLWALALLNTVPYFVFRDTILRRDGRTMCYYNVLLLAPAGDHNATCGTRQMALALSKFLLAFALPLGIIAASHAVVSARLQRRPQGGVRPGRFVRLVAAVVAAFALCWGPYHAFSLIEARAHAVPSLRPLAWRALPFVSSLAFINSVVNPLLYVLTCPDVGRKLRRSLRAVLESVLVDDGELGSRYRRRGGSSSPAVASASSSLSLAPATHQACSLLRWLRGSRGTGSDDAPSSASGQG
Method in brief: (§1)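 Disrupted HEK293 cells stably transfected with human or guinea pig CRTH2 (10 µg protein/well human; 20 µg protein/well guinea pig) in 10 mM BES, 1 mM EDTA, 10 mM MnCl2, pH 7.0, incubated with [3H]PGD2 and rising compound levels 2 h at 4 °C; filtered, scintillation counted; nonspecific binding with 10 µM DK-PGD2; IC50 for 50% binding loss; mean of ≥2 experiments.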

[2] = target: T2, Prostaglandin D2 receptor (Homo sapiens, UniProt Q13258); assay: Displacement of [3H]PGD2 from human DP1 receptor expressed in HEK293 cells after 2 hrs by scintillation counting; format: cell-based
T2 sequence (Q13258 whole entry): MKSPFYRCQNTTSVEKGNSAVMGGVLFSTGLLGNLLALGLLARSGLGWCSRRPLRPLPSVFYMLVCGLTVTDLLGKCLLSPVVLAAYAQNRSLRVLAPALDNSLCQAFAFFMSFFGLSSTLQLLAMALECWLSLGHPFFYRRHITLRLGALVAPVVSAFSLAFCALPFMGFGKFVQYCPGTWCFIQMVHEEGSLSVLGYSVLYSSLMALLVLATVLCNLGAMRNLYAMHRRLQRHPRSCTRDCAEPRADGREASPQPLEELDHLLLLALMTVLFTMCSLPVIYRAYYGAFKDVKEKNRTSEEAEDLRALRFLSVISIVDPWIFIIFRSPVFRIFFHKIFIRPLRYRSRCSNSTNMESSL
Method in brief: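 Disrupted HEK293 cells stably expressing human DP1 (10 µg protein/well) in 10 mM BES, 1 mM EDTA, 10 mM MnCl2, pH 7.0, incubated with [3H]PGD2 and increasing compound concentrations 2 h at 4 °C; glass-filter harvest and scintillation counting of retained radioactivity.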

[3] = Cmax in Hartley guinea pig at 10 mg/kg, po; format: ADME, organism-based, Cavia porcellus; design: dose 10 mg/kg, route oral; conditions: in vivo
Method in brief: (§2)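 Guinea pigs fasted overnight, given 10 mg/kg orally as a 10 mg/mL suspension in 0.5% methylcellulose in water; plasma Cmax and AUC determined.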

[4] = AUC in Hartley guinea pig at 10 mg/kg, po; format: ADME, organism-based, Cavia porcellus; design: dose 10 mg/kg, route oral; conditions: plasma; method in brief: as §2
[5] = Clearance in guinea pig liver microsomes; format: ADME, Cavia porcellus, Microsome; conditions: read-out: CLH
[6] = target: T3, Prostaglandin D2 receptor 2 (Homo sapiens, UniProt Q9Y5Y4); assay: Displacement of [3H]PGD2 from human CRTH2 receptor expressed in HEK293 cells after 2 hrs by scintillation counting; format: cell-based; method in brief: as §1
T3 sequence (Q9Y5Y4 whole entry): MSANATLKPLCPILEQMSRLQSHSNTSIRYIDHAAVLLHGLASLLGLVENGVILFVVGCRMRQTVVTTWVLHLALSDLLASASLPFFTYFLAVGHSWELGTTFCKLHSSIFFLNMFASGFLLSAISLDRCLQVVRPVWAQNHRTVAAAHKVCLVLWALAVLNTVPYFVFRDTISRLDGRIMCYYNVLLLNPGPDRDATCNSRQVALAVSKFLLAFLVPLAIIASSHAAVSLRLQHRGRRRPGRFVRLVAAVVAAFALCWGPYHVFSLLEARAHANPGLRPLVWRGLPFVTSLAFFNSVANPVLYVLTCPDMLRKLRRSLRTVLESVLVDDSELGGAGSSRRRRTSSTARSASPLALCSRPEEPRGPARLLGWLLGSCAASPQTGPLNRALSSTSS

Row | SMILES | IC50 [1] | IC50 [2] | Cmax [3] | AUC [4] | CLint scaled [5] | IC50 [6]
1 | O=C(O)COc1cccc(CCCn2nc(C(c3ccccc3)c3ccccc3)ccc2=O)c1 | 147 nM |  | 730 ng/mL | 2400 ng·h/mL |  | 18 nM
2 | O=C(O)COc1cccc(OCCn2cc(C(c3ccccc3)c3ccccc3)ccc2=O)c1 | 797 nM |  |  |  |  | 99 nM
3 | CC(Oc1cccc(CCCn2cc(C(c3ccccc3)c3ccccc3)ccc2=O)c1)C(=O)O (stereo not given) | 128 nM |  |  |  |  | 17 nM
4 | CCC(Oc1cccc(CCCn2cc(C(c3ccccc3)c3ccccc3)ccc2=O)c1)C(=O)O (stereo not given) | 990 nM |  |  |  |  | 502 nM
5 | CC(C)(Oc1cccc(CCCn2cc(C(c3ccccc3)c3ccccc3)ccc2=O)c1)C(=O)O | > 1000 nM |  |  |  |  | 
6 | O=C(O)CCCOc1cccc(CCCn2nc(C(c3ccccc3)c3ccccc3)ccc2=O)c1 | 52 nM | 5200 nM | 2860 ng/mL | 4850 ng·h/mL |  | 13 nM
7 | O=C(O)COc1cccc(CCCN(CCC(c2ccccc2)c2ccccc2)C(=O)c2ccccc2)c1 | 18 nM |  |  |  |  | 9.7 nM
8 | COc1ccc(C(=O)N(CCCc2cccc(OCC(=O)O)c2)CCC(c2ccccc2)c2ccccc2)cc1 | 17 nM |  | 40 ng/mL | 270 ng·h/mL | 766 mL/min/kg | 5.5 nM

The next lines start with the values.

Row | IC50 [1] | IC50 [2] | Cmax [3] | AUC [4] | CLint scaled [5] | IC50 [6] | SMILES
9 | 256 nM | > 1000 nM | 840 ng/mL | 5950 ng·h/mL | 120 mL/min/kg |  | O=C(O)COc1cccc(CCCn2cc(C(c3ccccc3)c3ccccc3)ccc2=O)c1
10 | 359 nM |  |  |  |  | 11 nM | O=C(O)COc1cccc(CCCn2cc(C(c3ccc(F)cc3)c3ccc(F)cc3)ccc2=O)c1
11 | > 1000 nM |  |  |  |  | 9.2 nM | O=C(O)COc1cccc(CCCn2cc(C(c3ccc(Cl)cc3)c3ccc(Cl)cc3)ccc2=O)c1
12 | 772 nM |  |  |  |  | 6.2 nM | Cc1ccc(C(c2ccc(C)cc2)c2ccc(=O)n(CCCc3cccc(OCC(=O)O)c3)c2)cc1
13 | 211 nM |  |  |  |  | 5.8 nM | COc1ccc(C(c2ccc(OC)cc2)c2ccc(=O)n(CCCc3cccc(OCC(=O)O)c3)c2)cc1
14 | 99 nM |  | 500 ng/mL | 1020 ng·h/mL |  | 11 nM | O=C(O)CCCOc1cccc(CCCn2cc(C(c3ccccc3)c3ccccc3)ccc2=O)c1

Source: ChEMBL document CHEMBL1938331, “Discovery of novel and potent CRTH2 antagonists” (Bioorg Med Chem Lett, 2012)
